Results of several laboratories.
PIK3CA H1047L: Phosphatidylinositol 4,5-bisphosphate 3-kinase catalytic subunit alpha isoform (PIK3CA, Homo sapiens, UniProt P42336, H1047L)
PIK3CA E545A: Phosphatidylinositol 4,5-bisphosphate 3-kinase catalytic subunit alpha isoform (PIK3CA, Homo sapiens, UniProt P42336, E545A)
PIK3CA I800L: Phosphatidylinositol 4,5-bisphosphate 3-kinase catalytic subunit alpha isoform (PIK3CA, Homo sapiens, UniProt P42336, I800L)
PIK3CA H1047Y: Phosphatidylinositol 4,5-bisphosphate 3-kinase catalytic subunit alpha isoform (PIK3CA, Homo sapiens, UniProt P42336, H1047Y)
PIK3CA C420R: Phosphatidylinositol 4,5-bisphosphate 3-kinase catalytic subunit alpha isoform (PIK3CA, Homo sapiens, UniProt P42336, C420R)
PIK3CA E545K: Phosphatidylinositol 4,5-bisphosphate 3-kinase catalytic subunit alpha isoform (PIK3CA, Homo sapiens, UniProt P42336, E545K)
PIK3CA E542K: Phosphatidylinositol 4,5-bisphosphate 3-kinase catalytic subunit alpha isoform (PIK3CA, Homo sapiens, UniProt P42336, E542K)

With `O=C(c1ccc(Nc2nccc(-c3cc4ccccc4s3)n2)cc1)N1CCC(N2CCCC2)CC1` the remaining binding was 100% (PIK3CA H1047L; binding, competition with immobilised ligand; 1 µM).
The remaining binding of `C[C@@H]1CCN(c2nccc(-c3cnn4ncccc34)n2)C1` is reported as 88% (PIK3CA E545A; binding; 1 µM).
For `O=C(NCCCN1CCOCC1)c1ccc(Nc2ncc(Cl)c(-c3ccc(Cl)s3)n2)cc1`, the remaining binding was 100% (Phosphatidylinositol 4,5-bisphosphate 3-kinase catalytic subunit alpha isoform (PIK3CA, Homo sapiens, UniProt P42336, Q546K); binding, competition with immobilised ligand; 1 µM).
The remaining binding of `CCN1CCN(Cc2ccc(C(=O)Nc3ccc(C)c(Oc4ccc5c(c4)CC(=O)N5)c3)cc2C(F)(F)F)CC1` is reported as 95% (PIK3CA I800L; binding, competition with immobilised ligand; 1 µM).
`O=C(NCCCN1CCOCC1)c1ccc(Nc2nccc(-c3cc4ccccc4s3)n2)cc1` has a remaining binding of 84% (PIK3CA E545A; binding, competition with immobilised ligand; 1 µM).
`Cc1c[nH]c2nccc(Oc3c(F)cc(Nc4cc(Cl)nc(N)n4)cc3F)c12` gave a remaining binding of 83% (PIK3CA H1047Y; cell-free assay, competition with immobilised ligand; 0.1 µM).
`COc1ncc2cc3ccccc3nc2c1C#N` has a remaining binding of 86% (PIK3CA H1047Y; cell-free assay, competition with immobilised ligand; 5 µM).
`CC1CCCN1c1nccc(-c2cnn3ncccc23)n1` (stereo not drawn) gave a remaining binding of 88% (PIK3CA I800L; binding; 1 µM).
With `CN(C(=O)c1ccccc1)c1cc(N(C)c2ccc3c(c2)CCc2ccc(C(=O)NCCN4CCOCC4)cc2C3=O)ccc1F` the remaining binding was 91% (PIK3CA C420R; cell-free assay, competition with immobilised ligand; 1 µM).
`O=C(Nc1c[nH]nc1C(=O)NC1CCNCC1)c1cc(F)cc(F)c1` has a remaining binding of 64% (PIK3CA E545K; binding, competition with immobilised ligand; 1 µM).
For `c1cncc(-c2cccc(Nc3nccc(NC4CCCCC4)n3)c2)c1`, the remaining binding was 80% (PIK3CA E545A; binding, competition with immobilised ligand; 10 µM).
The remaining binding of `C=CC(=O)N1CCC(C(=O)NCC(=O)N2CCN(c3nc(-c4cnc(N)nc4C(F)F)nc(N4CCOCC4)n3)CC2)CC1` is reported as 5.9% (PIK3CA H1047Y; binding, competition with immobilised ligand; 1 µM).
`O=C(N[C@H]1CCCCC/C=C\C2C[C@@]2(C(=O)O)NC(=O)[C@@H]2C[C@@H](Oc3ccncc3)CN2C1=O)OC1CCCC1` (stereo partly drawn) has a remaining binding of 96% (PIK3CA E542K; binding, competition with immobilised ligand; 1 µM).
For `Cc1cnn2ncc(-c3ccnc(N(C)C)n3)c2c1`, the remaining binding was 100% (PIK3CA I800L; binding; 1 µM).
The remaining binding of `CCC(=O)N[C@H]1CC[C@@H](C(=O)N(C)c2ccc(-c3nc4ccccc4o3)cc2)C1` is reported as 92% (PIK3CA C420R; cell-free assay, competition with immobilised ligand; 1 µM).
With `c1cnn2ncc(-c3ccnc(N4CCC45COC5)n3)c2c1` the remaining binding was 68% (PIK3CA I800L; binding; 1 µM).
`CN1CCN(c2ccc(Nc3nccc(-c4cccc([N+](=O)[O-])c4)n3)cc2C(F)(F)F)CC1` has a remaining binding of 36% (PIK3CA E545K; binding; 10 µM).
The remaining binding of `O=S(=O)(NC1CCC(c2cc(F)ccc2F)(S(=O)(=O)c2ccc(Cl)cc2)CC1)C(F)(F)F` (stereo not drawn) is reported as 100% (PIK3CA E542K; cell-free assay, competition with immobilised ligand; 1 µM).
For `CN(CCCC(F)(F)F)c1nccc(-c2cnn3ncccc23)n1`, the remaining binding was 100% (PIK3CA C420R; binding; 1 µM).
`C[C@@H]1CN(c2cc(-c3n[nH]c4ccc(OC5(C)CC5)cc34)ncn2)C[C@H](C)O1` gave a remaining binding of 72% (PIK3CA C420R; cell-free assay, competition with immobilised ligand; 0.1 µM).
The remaining binding of `F[C@@H]1CCN(c2nccc(-c3cnn4ncccc34)n2)C1` is reported as 90% (PIK3CA C420R; binding; 1 µM).
For `COc1cnc(Nc2cccc(S(N)(=O)=O)c2)nc1N1CCN(c2ccccc2)C(=O)C1`, the remaining binding was 90% (PIK3CA H1047L; binding, competition with immobilised ligand; 1 µM).
`N[C@@H]1CCN(c2nccc(-c3cnn4ncccc34)n2)C1` gave a remaining binding of 100% (PIK3CA H1047L; binding; 1 µM).
For `O=C(O)[C@@H]1[C@@H](Cn2nnc3ccccc3c2=O)CC[C@H]1C(=O)c1ccc(OCCC2CCOCC2)cc1`, the remaining binding was 100% (Phosphatidylinositol 4,5-bisphosphate 3-kinase catalytic subunit alpha isoform (PIK3CA, Homo sapiens, UniProt P42336); cell-free assay, competition with immobilised ligand; 1 µM).
